We go through seven molecules from ChEMBL document CHEMBL1139862, “Malaria-infected mice are cured by a single dose of novel artemisinin derivatives” (2007).

Holding throughout (type): functional
The subject of assay [1] is Mus musculus. The experiment in a line: Survival of Plasmodium berghei GFP infected mice (Mus musculus) at 10 mg/kg, subcutaneous after single dose. In short, it runs like this: (§1)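 Single subcutaneous dose given on day 1 after infection; vehicle Tween 80 (70%)/ethanol (30%), then 10× dilution with water. Three animals per dimer group. Read-out is average survival in days after infection. Mice alive at day 30 were sacrificed, and if no parasites were detected they were counted cured. Parasitemia was measured by flow cytometry.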

Assay [2] concerns Mus musculus. The experiment in a line: Survival of Plasmodium berghei GFP infected mice (Mus musculus) at 30 mg/kg, subcutaneous after single dose. The essentials:
as §1

The subject of assay [3] is Mus musculus. The experiment in a line: Survival of Plasmodium berghei GFP infected mice (Mus musculus) at 3 mg/kg, subcutaneous after single dose. The essentials:
as §1

Assay [4] has as its system Mus musculus. The assay is described as follows: Survival of Plasmodium berghei GFP infected mice (Mus musculus) at 30 mg/kg, peroral after three doses. The note with it: route oral. In short, it runs like this:
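Three consecutive daily oral doses starting day 1 after infection; vehicle Tween 80 (70%)/ethanol (30%), then 10× dilution with water. Three animals per dimer group. Read-out is average survival in days after infection. Survivors at day 30 were sacrificed, and if no parasites were detected they were counted cured. Parasitemia was measured by flow cytometry.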

For `C[C@H]1[C@@H](CC(C[C@H]2O[C@H]3O[C@@]4(C)CC[C@H]5[C@H](C)CC[C@@H]([C@H]2C)[C@@]35OO4)C(=O)NCc2ccccc2)O[C@@H]2O[C@@]3(C)CC[C@H]4[C@H](C)CC[C@@H]1[C@@]24OO3` (some centres not stated), the Survival in assay [1] is 15 days; in assay [2], above 30 days; in assay [3], 12.3 days; in assay [4], 12.7 days.
For `C[C@H]1[C@@H](CC(C[C@H]2O[C@H]3O[C@@]4(C)CC[C@H]5[C@H](C)CC[C@@H]([C@H]2C)[C@@]35OO4)C(=O)NC(C)(C)C)O[C@@H]2O[C@@]3(C)CC[C@H]4[C@H](C)CC[C@@H]1[C@@]24OO3` (some centres not stated) the same measures were 25.3 days, above 30 days, 14 days and 14.7 days.
Take `C[C@H]1[C@@H](CC(CNc2ccccc2)C[C@H]2O[C@@H]3O[C@@]4(C)CC[C@H]5[C@H](C)CC[C@@H]([C@H]2C)[C@@]35OO4)O[C@@H]2O[C@@]3(C)CC[C@H]4[C@H](C)CC[C@@H]1[C@@]24OO3` (some centres not stated): the Survival in assay [1] is 12.3 days; in assay [2], above 30 days; in assay [3], 8 days.
As for `C[C@H]1[C@@H](CC(C[C@H]2O[C@H]3O[C@@]4(C)CC[C@H]5[C@H](C)CC[C@@H]([C@H]2C)[C@@]35OO4)C(=O)NNC(=O)c2ccncc2)O[C@@H]2O[C@@]3(C)CC[C@H]4[C@H](C)CC[C@@H]1[C@@]24OO3` (some centres not stated), the Survival was 10 days in assay [1], above 30 days in assay [2], 9 days in assay [3] and 7 days in assay [4].
For `C[C@H]1[C@@H](CC(O)(COCc2ccncc2)C[C@H]2O[C@@H]3O[C@@]4(C)CC[C@H]5[C@H](C)CC[C@@H]([C@H]2C)[C@@]35OO4)O[C@@H]2O[C@@]3(C)CC[C@H]4[C@H](C)CC[C@@H]1[C@@]24OO3` (some centres not stated) the same measures were 13.3 days, 15 days, 9.7 days and above 30 days.
In the case of `Cc1ccc(COCC(C[C@H]2O[C@@H]3O[C@@]4(C)CC[C@H]5[C@H](C)CC[C@@H]([C@H]2C)[C@@]35OO4)C[C@H]2O[C@@H]3O[C@@]4(C)CC[C@H]5[C@H](C)CC[C@@H]([C@H]2C)[C@@]35OO4)cc1` (some centres not stated), the Survival in assay [1] is 10 days; in assay [2] it was 27 days; in assay [3] it was 8 days; in assay [4] it was above 30 days.
For `C[C@H]1[C@H](OC(=O)CCC(=O)O)O[C@@H]2O[C@@]3(C)CC[C@H]4[C@H](C)CC[C@@H]1[C@@]24OO3` [ARTESUNATE] the same measures were 8.6 days, 9.1 days, 7.3 days and 7.5 days.
